The source of these data is ChEMBL document CHEMBL1821616, “New insights into the structural requirements for pro-apoptotic agents based on 2,4-diaminoquinazoline, 2,4-diaminopyrido[2,3-d]pyrimidine and 2,4-diaminopyrimidine derivatives” (Eur J Med Chem, 2011).

The source made the active and inactive calls. The rule behind the calls is not given here. Bounds are passed on as bounds.

A short description of data set [1]: Cytotoxicity against human CRL8799 cells assessed as cell survival at 20 to 100 uM after 72 hrs by neutral red dye assay. In kind it is cell-based. The conditions noted are these: read-out: Survival. The procedure, abridged: (§1)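 The non-tumoral lines were grown with 10% FBS plus penicillin/streptomycin, as monolayers at 37 °C in 5% CO2: CRL-8799 in MEG medium and CRL-11233 in BEGM. Compounds in DMSO (≤0.5% v/v final) were applied for 72 h. Survival was read by neutral red uptake against 0.5% DMSO solvent-treated controls, as the mean of triplicates.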

In data set [2] the test system is T-24. Description: Induction of apoptosis in human T24 cells assessed as caspase3 activation at IC50 after 48 hrs by FACS analysis relative to control. In kind it is functional. The essentials: (§2)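 Active caspase-3 was detected by flow cytometry with a FITC anti-active-caspase-3 antibody kit, with readings at 14, 24 and 48 h. Treated cells were compared with untreated control cells. Results are scored as (+) for an increase of about 50% and (++) for a larger rise.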

Data set [3] deals with HT-29. Description: Induction of apoptosis in human HT-29 cells assessed as DNA fragmentation after 48 hrs by ELISA relative to control. In kind it is functional. The essentials: (§3)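 DNA fragmentation was measured with the Cell Death Detection ELISA Plus kit after treatment of cultured tumour cells. The signal is expressed relative to untreated control cultures, which are set to 1.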

Data set [4] concerns HT-29. As to the kind of experiment: Cytotoxicity against human HT-29 cells assessed as cell survival at 100 uM after 72 hrs by neutral red dye assay. The note with it: HT-29, 72 h, read-out: Survival. Format: functional. The procedure, abridged:
(§4)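 HT-29 and T-24 cells were grown in McCoy's medium and MDA-MB-231 in Leibovitz, each with 10% FBS plus penicillin/streptomycin, as monolayers at 37 °C in 5% CO2. Compounds in DMSO (≤0.5% v/v final) were applied for 72 h. Survival was read by neutral red uptake against 0.5% DMSO-treated cells, as the mean of triplicates.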

Data set [5] concerns MDA-MB-231. Description: Induction of apoptosis in human MDA-MB-231 cells assessed as DNA fragmentation after 24 hrs by ELISA relative to control. In kind it is functional. The procedure, abridged:
as §3

The subject of data set [6] is HT-29. As to the kind of experiment: Induction of apoptosis in human HT-29 cells assessed as caspase3 activation at IC50 after 48 hrs by FACS analysis relative to control. Format: functional. The essentials: as §2
Data set [7] concerns MDA-MB-231. Description: Cytotoxicity against human MDA-MB-231 cells after 72 hrs by neutral red dye assay. In kind it is functional, cell-based. The note with it: MDA-MB-231, 72 h. The essentials:
(§5)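 Human tumour cells were grown as monolayers with 10% FBS and penicillin/streptomycin at 37 °C in 5% CO2 (HT-29 and T-24 in McCoy's, MDA-MB-231 in Leibovitz). They were exposed to compound in DMSO (≤0.5% v/v final) at screening concentrations of 20 and 100 μM for 72 h and read by neutral red uptake. Survival is relative to cells given DMSO only, in triplicate.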

For data set [8], the system named is T-24. As to the kind of experiment: Cytotoxicity against human T24 cells after 72 hrs by neutral red dye assay. The note with it: T-24, 72 h. In kind it is functional, cell-based. The procedure, abridged: as §5
The test system of data set [9] is HT-29. As to the kind of experiment: Cytotoxicity against human HT-29 cells after 72 hrs by neutral red dye assay. In kind it is functional, cell-based. The note with it: HT-29, 72 h. The procedure, abridged: as §5
Data set [10] is described as follows: Cytotoxicity against human CRL11233 cells assessed as cell survival at 20 to 100 uM after 72 hrs by neutral red dye assay. Format: cell-based. The note with it: read-out: Survival. The essentials: as §1
Data set [11] has as its system MDA-MB-231. As to the kind of experiment: Cytotoxicity against human MDA-MB-231 cells assessed as cell survival at 100 uM after 72 hrs by neutral red dye assay. Format: functional. The note with it: MDA-MB-231, 72 h, read-out: Survival. The essentials:
as §4

In data set [12] the test system is T-24. Description: Induction of apoptosis in human T24 cells assessed as DNA fragmentation after 48 hrs by ELISA relative to control. Format: functional. The procedure, abridged:
as §3

Data set [13] concerns T-24. Description: Cytotoxicity against human T24 cells assessed as cell survival at 100 uM after 72 hrs by neutral red dye assay. In kind it is functional. The conditions noted are these: T-24, 72 h, read-out: Survival. The procedure, abridged: as §4
For data set [14], the system named is HT-29. As to the kind of experiment: Cytotoxicity against human HT-29 cells after 48 hrs by neutral red dye assay. Format: functional, cell-based.
For data set [15], the system named is MDA-MB-231. As to the kind of experiment: Cytotoxicity against human MDA-MB-231 cells after 48 hrs by neutral red dye assay. Format: functional, cell-based.
For data set [16], the system named is T-24. As to the kind of experiment: Cytotoxicity against human T24 cells after 48 hrs by neutral red dye assay. Format: functional, cell-based.
The test system of data set [17] is T-24. As to the kind of experiment: Induction of apoptosis in human T24 cells assessed as DNA fragmentation after 48 hrs by ELISA relative to camptothecin. In kind it is functional.
The test system of data set [18] is HT-29. Description: Induction of apoptosis in human HT-29 cells assessed as DNA fragmentation after 48 hrs by ELISA relative to camptothecin. In kind it is functional.

Consider `CCCCCNc1nc(SC(C)C)nc2ncccc12`, for which the viability at 72 h, up to 100 µM turned out to be 100% in [1] and 66% in data set [10]. Also, the Activity is on record as 50% in the data set on T-24 [2] and 75% in the data set on HT-29 [6]. The “fold change (FC)” value amounted to 4.2 in the data set with HT-29 [3], 2.2 in the data set with MDA-MB-231 [5] and 1.7 in the data set with T-24 [12]. The viability at 100 µM in the data set with HT-29 [4], with MDA-MB-231 [11] and with T-24 [13] was less than 45% throughout. Also, the IC50 with MDA-MB-231 [7] was 5.6 µM; in the data set with T-24 [8] it was 7.9 µM; in the data set on HT-29 [9] it was 25.2 µM.

With `OCCCNc1nc(NCCCO)c2cccnc2n1`, the IC50 result in the data set with HT-29 [14], with MDA-MB-231 [15] and in the data set with T-24 [16] was “Not Active” in each case.

As to `c1ccc(CNc2ccnc(NCc3ccccc3)n2)cc1`, the viability at 72 h, up to 100 µM in data set [1] amounted to 22%; in data set [10] it was 0%. Further, the “fold change (FC)” value in the data set with T-24 [17] was 2.3; in the data set with HT-29 [3], 7.4; in the data set on HT-29 [18], 2.3; with T-24 [12], 6. The viability at 100 µM in the data set on HT-29 [4], with MDA-MB-231 [11] and with T-24 [13] was less than 45% each time. For the same molecule, the result in the data set on MDA-MB-231 [5] was inactive. The half-inhibitory concentration (IC50) in the data set with MDA-MB-231 [7] was determined as 1.9 µM; in the data set on T-24 [8], 6.1 µM; in the data set on HT-29 [9], 17.2 µM.

In the case of `CCCCCSc1nc(NCCCC)c2cccnc2n1`, the IC50 entry with HT-29 [14], in the data set with MDA-MB-231 [15] and with T-24 [16] was “Not Active” in each case.

On to `CCCCCNc1nc(SCCCCC)nc2ncccc12`, for which the IC50 entry in the data set on HT-29 [14], in the data set on MDA-MB-231 [15] and with T-24 [16] was “Not Active” each time. The outcome in the data set on HT-29 [3] was inactive.

As for `CC(C)Sc1nc(NCCCO)c2cccnc2n1`, the half-maximal inhibitory concentration (IC50) entry with HT-29 [14], with MDA-MB-231 [15] and in the data set on T-24 [16] was “Not Active” each time. For the same molecule, the result with HT-29 [3] and in the data set with MDA-MB-231 [5] was inactive.

As to `OCCCCNc1nc(NCCCCO)c2cccnc2n1`, the IC50 entry with HT-29 [14], in the data set with MDA-MB-231 [15] and with T-24 [16] was “Not Active” throughout.

For `CCSc1nc(NCCCCO)c2cccnc2n1`, the 50% inhibitory concentration (IC50) result in the data set on HT-29 [14], in the data set on MDA-MB-231 [15] and with T-24 [16] was “Not Active” each time.

For the molecule `c1ccc(CCNc2nc(NCCc3ccccn3)c3cccnc3n2)nc1`, the half-maximal inhibitory concentration (IC50) entry in the data set with HT-29 [14], in the data set on MDA-MB-231 [15] and with T-24 [16] was “Not Active” throughout.

In the case of `c1ccc(CCCNc2nc(NCCCc3ccccc3)c3ccccc3n2)cc1`, the viability at 72 h, up to 100 µM in data set [1] was found to be 87%; in [10], 2%. In addition, the Activity with T-24 [2] and in the data set with HT-29 [6] was 75% in each case. Moreover, the outcome with HT-29 [3], in the data set on MDA-MB-231 [5] and in the data set on T-24 [12] was inactive. Moreover, the viability at 100 µM with HT-29 [4], in the data set on MDA-MB-231 [11] and with T-24 [13] was less than 45% in each case. For the same molecule, the values for the IC50 with MDA-MB-231 [7], in the data set on T-24 [8] and in the data set with HT-29 [9] were 4.18 µM, 3.45 µM and 2.2 µM, respectively.

Turning to `c1ccc(CCCCNc2ccnc(NCCCCc3ccccc3)n2)cc1`, the 50% inhibitory concentration (IC50) entry in the data set on HT-29 [14], with MDA-MB-231 [15] and in the data set with T-24 [16] was “Not Active” throughout.

For `CCSc1nc(NCCCO)c2cccnc2n1`, the IC50 result in the data set with HT-29 [14], with MDA-MB-231 [15] and with T-24 [16] was “Not Active” in each case.

On to `CCCCCCNc1nc(SCCCC)nc2ncccc12`, for which the viability at 72 h, up to 100 µM came out at 95% in [1] and 99% in [10]. Besides, the Activity with T-24 [2] and in the data set with HT-29 [6] was 75% in each case. For the same molecule, the “fold change (FC)” value with HT-29 [3] was 6.4; in the data set on MDA-MB-231 [5], 9.3; in the data set with T-24 [12], 4.3. Besides, the viability at 100 µM in the data set on HT-29 [4], in the data set with MDA-MB-231 [11] and with T-24 [13] was less than 45% in each case. The IC50 with MDA-MB-231 [7] stood at 1.2 µM; with T-24 [8], 4.5 µM; in the data set with HT-29 [9], 2.8 µM.

`CCSc1nc(NCCCCCO)c2cccnc2n1`: the 50% inhibitory concentration (IC50) result in the data set on HT-29 [14], in the data set on MDA-MB-231 [15] and with T-24 [16] was “Not Active” throughout.

Regarding `Brc1ccc(CCNc2nc(NCCc3ccc(Br)cc3)c3ccccc3n2)cc1`, the results for the viability at 72 h, up to 100 µM in data set [1] and in data set [10] were 11% and 1%, respectively. In addition, the Activity with T-24 [2] and with HT-29 [6] was 50% each time. Besides, the outcome in the data set with HT-29 [3], with MDA-MB-231 [5] and in the data set on T-24 [12] was inactive. For the same molecule, the viability at 100 µM in the data set with HT-29 [4], in the data set with MDA-MB-231 [11] and in the data set on T-24 [13] was less than 45% each time. For the same molecule, the IC50 in the data set on MDA-MB-231 [7] is 10.4 µM; with T-24 [8] it was 3.32 µM; with HT-29 [9], 3.47 µM.
